Source: ChEMBL document CHEMBL1275449, “Potent in vitro antifungal activities of naturally occurring acetylenic acids” (Antimicrob Agents Chemother, 2008)
Converted amounts (≈) assume the structure as drawn.

What was measured:
[1] = test system: Trichophyton mentagrophytes; experiment: Antifungal activity against Trichophyton mentagrophytes ATCC 9533 by CLSI method; assay type: functional, organism-based
In short: (§1)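 Growth scraped from 1- to 6-week-old potato dextrose slants and filtered through Miracloth. Diluted in 5% Alamar blue-RPMI 1640 (MOPS pH 7.0) to 2.7 × 10⁴ CFU/ml. Eleven twofold dilutions in duplicate. Fluorescence at 544 nm excitation/590 nm emission read before and after 35°C, 5 days. IC50 fitted from percent growth. MIC taken as no detectable growth; MFC from clear or blue wells plated on PD agar.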

[2] = test system: Pichia kudriavzevii; experiment: Antifungal activity against Candida krusei ATCC 6258 after 48 hrs by CLSI method; assay type: functional, organism-based; conditions: ATCC 6258, 48 h
In short: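 Candida inocula came from 24–72-h SD agar colonies suspended in saline. They were diluted by OD630 standard curve into RPMI 1640 (0.2% dextrose, 0.03% glutamine, 0.165 M MOPS, pH 7.0) to 1.5 × 10³ CFU/ml. Compounds were run as 11 twofold dilutions in 20% DMSO-saline, in duplicate, at 35°C for 48 h, with OD530 read before and after. Percent growth at the top concentration, IC50, MIC, and MFC (SD agar plating) were derived.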

[3] = test system: SK-MEL; experiment: Cytotoxicity against human SK-MEL cells up to 32 uM by neutral red method; assay type: cell-based
In short: (§2)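 Neutral red uptake cytotoxicity, top concentration 32 μM.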

[4] = test system: Aspergillus fumigatus; experiment: Antifungal activity against Aspergillus fumigatus ATCC 204305 after 48 h by CLSI method; conditions: ATCC 204305, 48 h
[5] = test system: Aspergillus fumigatus; experiment: Antifungal activity against Aspergillus fumigatus ATCC 90906 after 48 h by CLSI method; conditions: ATCC 90906, 48 h
[6] = test system: Candida albicans; experiment: Antifungal activity against Candida albicans ATCC 200955 after 48 hrs by CLSI method; assay type: functional, organism-based; conditions: ATCC 200955, 48 h
In short: (§3)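 CLSI broth microdilution. Colonies from 24–72 h SD agar suspended in saline and sized by OD630 standard curve. Inoculum 1.5 × 10³ CFU/ml (final) in RPMI 1640 (0.2% dextrose, 0.03% glutamine, 0.165 M MOPS, pH 7.0). Twofold dilutions (11 levels) from 20% DMSO-saline, in duplicate. 35°C for 48 h, OD530 read before and after. IC50 fitted from % growth. MIC: no detectable growth. MFC: subculture onto SD agar.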

[7] = test system: BT-549; experiment: Cytotoxicity against human BT549 cells up to 32 uM by neutral red method; assay type: cell-based; in short: as §2
[8] = test system: Candida albicans; experiment: Antifungal activity against Fluconazole resistant Candida albicans clinical isolate 1 after 48 hrs by CLSI method; assay type: functional, organism-based; in short: as §3
[9] = test system: Candida albicans; experiment: Antifungal activity against Candida albicans ATCC 60193 after 48 hrs by CLSI method; assay type: functional, organism-based; conditions: ATCC 60193, 48 h; in short: as §3
[10] = test system: Candida albicans; experiment: Antifungal activity against Candida albicans ATCC 14053 after 48 hrs by CLSI method; assay type: functional, organism-based; conditions: ATCC 14053, 48 h; in short: as §3
[11] = test system: Candida tropicalis; experiment: Antifungal activity against Candida tropicalis ATCC 750 after 48 hrs by CLSI method; assay type: functional, organism-based; conditions: ATCC 750, 48 h
In short: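 Yeast suspensions made from 3-5 colonies off 24-72 h SD agar plates in saline. They were diluted by OD630 standard curve in RPMI 1640 (0.2% dextrose, 0.03% glutamine, 0.165 M MOPS, pH 7.0) to 1.5 × 10³ CFU/ml. Twofold dilutions (11 concentrations, 20% DMSO-saline) run in duplicate. OD530 read before and after 35°C, 48 h. Line values are top test concentrations; no-growth endpoints give MIC/MFC.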

[12] = test system: Candida albicans; experiment: Antifungal activity against Candida albicans ATCC 32354 after 48 hrs by CLSI method; assay type: functional, organism-based; conditions: ATCC 32354, 48 h; in short: as §3
[13] = test system: Trichophyton mentagrophytes; experiment: Antifungal activity against Trichophyton mentagrophytes ATCC MYA-4439 by CLSI method; assay type: functional, organism-based; in short: as §1
[14] = test system: Trichophyton rubrum; experiment: Antifungal activity against Trichophyton rubrum ATCC 10218 by CLSI method; assay type: functional, organism-based; in short: as §1
[15] = test system: LLC-PK1; experiment: Cytotoxicity against pig LLC-PK1 cells up to 32 uM by neutral red method; assay type: cell-based, Sus scrofa; in short: as §2
[16] = test system: Vero; experiment: Cytotoxicity against African green monkey Vero cells up to 32 uM by neutral red method; assay type: cell-based; conditions: chlorocebus sabaeus; in short: as §2
[17] = test system: Trichophyton rubrum; experiment: Antifungal activity against Trichophyton rubrum ATCC MYA-4438 by CLSI method; assay type: functional, organism-based; in short: as §1
[18] = test system: Candida albicans; experiment: Antifungal activity against Candida albicans ATCC 90028 after 48 hrs by CLSI method; assay type: functional, organism-based; conditions: ATCC 90028, 48 h; in short: as §3
[19] = test system: Candida albicans; experiment: Antifungal activity against Fluconazole resistant Candida albicans clinical isolate 17 after 48 hrs by CLSI method; assay type: functional, organism-based; in short: as §3
[20] = test system: KB; experiment: Cytotoxicity against human KB cells up to 32 uM by neutral red method; assay type: cell-based; in short: as §2
[21] = test system: SK-OV-3; experiment: Cytotoxicity against human SKOV3 cells up to 32 uM by neutral red method; assay type: cell-based; in short: as §2
[22] = test system: Cryptococcus neoformans; experiment: Antifungal activity against Cryptococcus neoformans ATCC 66031 after 72 hrs by CLSI method; assay type: functional, organism-based; conditions: ATCC 66031, 72 h
In short: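 SD broth replaced RPMI because growth in RPMI was poor; other CLSI conditions were kept. Inoculum was 1.5 × 10³ CFU/ml from colonies on SD agar, checked by plating. Twofold serial dilutions (11 concentrations) in 20% DMSO-saline were tested in duplicate. OD530 was read before and after incubation at 35°C for 72 h. Percent growth gave IC50; the MIC is the lowest concentration with no detectable growth.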

CCCCCCCCCCCCC#CCCCCC(=O)O [6-NONADECYNOIC ACID]
IC50 [1]: 900 nM | MFC [1]: 2.7 µM (≈ 0.795 µg/mL) | MIC [1]: 2 µM (≈ 0.589 µg/mL) | IC50 [2]: 4100 nM | MIC [2]: 10.6 µM (≈ 3.12 µg/mL) | Activity [3]: Non-toxic | IC50 [4]: 1100 nM | MIC [4]: 2.7 µM (≈ 0.795 µg/mL) | IC50 [5]: 1400 nM | MIC [5]: 6.6 µM (≈ 1.94 µg/mL) | IC50 [6]: 900 nM | MIC [6]: 1.3 µM (≈ 0.383 µg/mL) | Activity [7]: Non-toxic | MIC [8]: 2.7 µM (≈ 0.795 µg/mL) | IC50 [9]: 1600 nM | MIC [9]: 2.7 µM (≈ 0.795 µg/mL) | IC50 [10]: 800 nM | MFC [10]: 2.7 µM (≈ 0.795 µg/mL) | MIC [10]: 1.3 µM (≈ 0.383 µg/mL) | IC50 [11]: 5200 nM | IC50 [12]: 1600 nM | MIC [12]: 8 µM (≈ 2.36 µg/mL) | IC50 [13]: 400 nM | MFC [13]: 0.7 µM (≈ 0.206 µg/mL) | MIC [13]: 0.7 µM (≈ 0.206 µg/mL) | IC50 [14]: 1000 nM | MFC [14]: 5.3 µM (≈ 1.56 µg/mL) | MIC [14]: 2 µM (≈ 0.589 µg/mL) | Activity [15]: Non-toxic | Activity [16]: Non-toxic | IC50 [17]: 600 nM | MIC [17]: 3.3 µM (≈ 0.972 µg/mL) | IC50 [18]: 1300 nM | MIC [18]: 2.7 µM (≈ 0.795 µg/mL) | IC50 [19]: 1500 nM | MIC [19]: 8 µM (≈ 2.36 µg/mL) | Activity [20]: Non-toxic | Activity [21]: Non-toxic | IC50 [22]: 1100 nM
